Reference: PubChem BioAssay AID588557 (Sanford-Burnham Center for Chemical Genomics, 2011)
pIC50: −log10 of the molar value. Calls of active or inactive are those of the source.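 The calls were made as follows: active = cytotoxic IC50, the dose that kills half the cells, at 20 µM or lower; inactive = the rest.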

Tested on: CHO-CHOP cells viability, ATPLite luminescence, 6 h
Assay: CHO-CHOP cell viability loss – 6 h exposure, ATPLite luminescence, cytotoxicity control for UPR apoptotic arm activator project, SAR follow-up (AID 588557)
Outline: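 Assay system: CHO-CHOP reporter cells / Input: 500 cells per well / Buffer or medium: F12 medium with 10% fetal bovine serum / Compound: dose response, DMSO ≤1% final / Times: 16–18 h pre-dosing growth, then 6 h exposure at 37 °C / Technique: ATPLite 1-Step luminescence / Benchmarks: tunicamycin 10 µg/mL final as positive control, DMSO alone as negative control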

Row | SMILES | IC50 | pIC50
1 | O=C(Nc1ccc(S(=O)(=O)N2CCNCC2)cc1)c1ccc([N+](=O)[O-])o1 | > 80 µM (inactive) | –
2 | O=C(Nc1nc2cc(F)cc(F)c2s1)c1ccccn1 | – | 5.05
3 | O=C(Nc1ccc(S(=O)(=O)c2ccccc2)cc1)c1ccc([N+](=O)[O-])o1 | > 80 µM (inactive) | –
4 | O=C(Nc1nc2c(F)ccc(F)c2s1)c1ccccn1 | 23.6 µM (inactive) | –
5 | CC1(C)CCN(S(=O)(=O)c2ccc(NC(=O)c3ccc([N+](=O)[O-])o3)cc2)CC1 | > 80 µM (inactive) | –
6 | O=C(Nc1ccc(S(=O)(=O)C2CCCCC2)cc1)c1ccc([N+](=O)[O-])o1 | > 80 µM (inactive) | –
7 | O=C(Nc1nc2ccc(F)cc2s1)c1ccccn1 | – | 5.34
8 | O=C(Nc1ccc(S(=O)(=O)C2CCOCC2)cc1)c1ccc([N+](=O)[O-])o1 | > 80 µM (inactive) | –
9 | O=C(Nc1ccc(S(=O)(=O)N2CCOCC2)cc1)c1ccc([N+](=O)[O-])o1 | > 80 µM (inactive) | –
10 | O=C(Nc1nc2cc(F)c(F)cc2s1)c1ccccn1 | – | 5.08
11 | O=C(Nc1ccc(S(=O)(=O)N2CCC(O)CC2)cc1)c1ccc([N+](=O)[O-])o1 | > 80 µM (inactive) | –
12 | O=C(Nc1nc2ccc(F)c(F)c2s1)c1ccccn1 | – | 4.87
13 | O=C(Nc1ccc(S(=O)(=O)N2CCC(Cl)CC2)cc1)c1ccc([N+](=O)[O-])o1 | > 80 µM (inactive) | –
14 | Cc1cc(C)c2nc(NC(=O)c3ccccn3)sc2c1 | – | 4.79
15 | O=C(Nc1nc2c(F)cccc2s1)c1ccccn1 | – | 5.35
16 | O=C(Nc1ccc(S(=O)(=O)N2CCCCC2)cc1)c1ccc([N+](=O)[O-])o1 | > 80 µM (inactive) | –
17 | O=C(Nc1nc2ccc(Cl)cc2s1)c1ccccn1 | – | 5.42
18 | CC(C)(C)C1CCN(S(=O)(=O)c2ccc(NC(=O)c3ccc([N+](=O)[O-])o3)cc2)CC1 | > 80 µM (inactive) | –
19 | O=C(Nc1nc2c(F)cc(F)cc2s1)c1ccccn1 | – | 5.02
20 | O=C(Nc1nc2c(F)c(F)ccc2s1)c1ccccn1 | – | 4.82
21 | CC1CCN(S(=O)(=O)c2ccc(NC(=O)c3ccc([N+](=O)[O-])o3)cc2)CC1 | > 80 µM (inactive) | –
22 | O=C(Nc1ccc(S(=O)(=O)N2CCOCC2)cc1)c1ccc([N+](=O)[O-])s1 | > 80 µM (inactive) | –
23 | CC1CN(S(=O)(=O)c2ccc(NC(=O)c3ccc([N+](=O)[O-])o3)cc2)CC(C)O1 (stereo not given) | > 80 µM (inactive) | –
24 | O=C(Nc1nc2ccc(C(F)(F)F)cc2s1)c1ccccn1 | – | 5.33
25 | O=C(Nc1nc2cccc(F)c2s1)c1ccccn1 | – | 5.15
26 | O=C(Nc1nc2cc(F)ccc2s1)c1ccccn1 | – | 5.57
27 | O=C(Nc1ccc(S(=O)(=O)N2CCCC2)cc1)c1ccc([N+](=O)[O-])o1 | 74.6 µM (inactive) | –
28 | O=C(Nc1ccc(S(=O)(=O)N2CCC3(CCCCC3)CC2)cc1)c1ccc([N+](=O)[O-])o1 | > 80 µM (inactive) | –
29 | O=C(Nc1nc2c(Cl)cc(Cl)cc2s1)c1ccccn1 | > 80 µM (inactive) | –
30 | O=C(Nc1ccc(S(=O)(=O)N2CCC(F)CC2)cc1)c1ccc([N+](=O)[O-])o1 | > 80 µM (inactive) | –
